The source made the active and inactive calls. The rule behind the calls is not given here.
Tests used:
[1] = system: A549; test: Cytotoxicity against human A549 cells assessed as cell growth inhibition at 10 uM after 36 hrs by CCK8 assay; assay type: functional, cell-based
[2] = system: A549; test: Anti-migratory activity against human A549 cells assessed as […] at 0.05 uM after 48 hrs by wound healing assay relative to control; assay type: functional; settings: A549, 48 h
In short: (§1)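 A549 monolayer seeded at 1 × 10⁵ cells/mL and grown 24 h, then scratched with a pipette tip. Compounds were added and cells kept 48 h in serum-free medium, then photographed. Migration distance was measured against lines fitted to the wound edges, with three points per plate. Inhibition (%) = (1 − D_drug/D_control) × 100. Mean ± SD of three independent experiments in triplicate.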

[3] = organism: Homo sapiens; test: Binding affinity to human telomeric 26 G-quadruplex DNA after 24 hrs by SYBR gold staining based electrophoretic mobility shift assay
[4] = organism: Homo sapiens; test: Binding affinity to human telomeric 26 G-quadruplex DNA assessed as change in melting temperature at drug/DNA ratio of 1:10 by UV spectrophotometry (reference value: 39.34 degC)
[5] = system: MRC5; test: Cytotoxicity against human MRC5 cells after 36 hrs by CCK8 assay; assay type: cell-based; settings: MRC5, 36 h
[6] = system: A549; test: Anti-migratory activity against human A549 cells assessed as […] at 0.2 uM after 48 hrs by wound healing assay relative to control; assay type: functional; settings: A549, 48 h; in short: as §1
[7] = system: A549; test: Anti-migratory activity against human A549 cells assessed as […] at 0.1 uM after 48 hrs by wound healing assay relative to control; assay type: functional; settings: A549, 48 h; in short: as §1
[8] = organism: Homo sapiens; test: Binding affinity to human telomeric 26 G-quadruplex DNA up to 20 uM after 24 hrs by SYBR gold staining based electrophoretic mobility shift assay
[9] = organism: Homo sapiens; test: Binding affinity to human telomeric 26 mutated DNA up to 40 uM after 24 hrs by SYGR gold staining based electrophoretic mobility shift assay
[10] = organism: Homo sapiens; test: Binding affinity to human telomeric 26 double stranded DNA up to 40 uM after 24 hrs by SYBR gold staining based electrophoretic mobility shift assay
[11] = Selectivity index, ratio of IC50 for human MRC5 cells to IC50 for human A549 cells; assay type: functional
[12] = system: A549; test: Cytotoxicity against human A549 cells after 36 hrs by CCK8 assay; assay type: functional, cell-based; settings: A549, 36 h
[13] = system: A549; test: Cytotoxicity against human A549/ATCC cells after 48 hrs by sulforhodamine B assay; assay type: functional, cell-based; settings: A549, 48 h

Cc1ccc(-c2n[nH]cc2-c2nc3c4cccnc4c4ncccc4c3[nH]2)cc1
growth inhibition (GI) [1]: Active

Fc1ccc(-c2n[nH]cc2-c2nc3c4cccnc4c4ncccc4c3[nH]2)cc1
growth inhibition (GI) [1]: Active

Cc1ccc(-c2nn(C)cc2-c2nc3c4cccnc4c4ncccc4c3[nH]2)cc1
growth inhibition (GI) [1]: Active

Cn1cc(-c2nc3c4cccnc4c4ncccc4c3[nH]2)c(-c2ccc(F)cc2)n1
growth inhibition (GI) [1]: Active

CN(C)CCCn1cc(-c2nc3c4cccnc4c4ncccc4c3[nH]2)c(-c2ccc(Cl)cc2)n1
growth inhibition (GI) [1]: Active

Cc1ccc(-c2nn(-c3ccc([N+](=O)[O-])cc3[N+](=O)[O-])cc2-c2nc3c4cccnc4c4ncccc4c3[nH]2)cc1
growth inhibition (GI) [1]: Active

Cc1ccc(-c2nn(CCCN(C)C)cc2-c2nc3c4cccnc4c4ncccc4c3[nH]2)cc1
growth inhibition (GI) [1]: Active

Brc1ccc(-c2nn(Cc3ccccc3)cc2-c2nc3c4cccnc4c4ncccc4c3[nH]2)cc1
inhibition of growth at 0.05 µM [2]: 48.3%
Activity [3]: Dose-dependent effect
ΔTm [4]: 20.5 °C
IC50 [5]: 3.83 µM
growth inhibition (GI) [1]: Active
inhibition of growth at 0.2 µM [6]: 98.4%
inhibition of growth at 0.1 µM [7]: 78.8%
Activity [8]: Active
Activity [9]: inactive
Activity [10]: inactive
Ratio IC50 [11]: 2.58
IC50 [12]: 1.48 µM

Cn1cc(-c2nc3c4cccnc4c4ncccc4c3[nH]2)c(-c2ccc(Br)cc2)n1
growth inhibition (GI) [1]: Active

Nc1ccc(-n2cc(-c3nc4c5cccnc5c5ncccc5c4[nH]3)c(-c3ccc(Br)cc3)n2)nn1
growth inhibition (GI) [1]: Active

CN(C)CCCn1cc(-c2nc3c4cccnc4c4ncccc4c3[nH]2)c(-c2ccc(Br)cc2)n1
growth inhibition (GI) [1]: Active

O=[N+]([O-])c1ccc(-n2cc(-c3nc4c5cccnc5c5ncccc5c4[nH]3)c(-c3ccc(Cl)cc3)n2)c([N+](=O)[O-])c1
growth inhibition (GI) [1]: Active

Cn1cc(-c2nc3c4cccnc4c4ncccc4c3[nH]2)c(-c2ccc(Cl)cc2)n1
growth inhibition (GI) [1]: Active

O=[N+]([O-])c1ccc(-n2cc(-c3nc4c5cccnc5c5ncccc5c4[nH]3)c(-c3ccc(Br)cc3)n2)c([N+](=O)[O-])c1
growth inhibition (GI) [1]: Active

Brc1ccc(-c2nc3c4cccnc4c4ncccc4c3[nH]2)cc1
inhibition of growth at 0.05 µM [2]: 16.1%
ΔTm [4]: 11 °C
IC50 [5]: 6.88 µM
growth inhibition (GI) [1]: Active
inhibition of growth at 0.2 µM [6]: 56.1%
inhibition of growth at 0.1 µM [7]: 23.7%
Activity [8]: inactive
Activity [9]: inactive
Activity [10]: inactive
Ratio IC50 [11]: 4.07
IC50 [12]: 1.69 µM

Fc1ccc(-c2nn(Cc3ccccc3)cc2-c2nc3c4cccnc4c4ncccc4c3[nH]2)cc1
inhibition of growth at 0.05 µM [2]: 34.5%
ΔTm [4]: 12.4 °C
IC50 [5]: 3.8 µM
growth inhibition (GI) [1]: Active
inhibition of growth at 0.2 µM [6]: 93.3%
inhibition of growth at 0.1 µM [7]: 86.6%
Activity [8]: inactive
Ratio IC50 [11]: 2.13
IC50 [12]: 1.78 µM

Brc1ccc(-c2n[nH]cc2-c2nc3c4cccnc4c4ncccc4c3[nH]2)cc1
growth inhibition (GI) [1]: Active

Cc1ccc(-c2nn(Cc3ccccc3)cc2-c2nc3c4cccnc4c4ncccc4c3[nH]2)cc1
inhibition of growth at 0.05 µM [2]: 16.3%
ΔTm [4]: 16.3 °C
IC50 [5]: 4.76 µM
growth inhibition (GI) [1]: Active
inhibition of growth at 0.2 µM [6]: 85.8%
inhibition of growth at 0.1 µM [7]: 54.6%
Activity [8]: inactive
Ratio IC50 [11]: 1.73
IC50 [12]: 2.75 µM

Clc1ccc(-c2nn(Cc3ccccc3)cc2-c2nc3c4cccnc4c4ncccc4c3[nH]2)cc1
inhibition of growth at 0.05 µM [2]: 24.7%
ΔTm [4]: 13.5 °C
IC50 [5]: 4.17 µM
growth inhibition (GI) [1]: Active
inhibition of growth at 0.2 µM [6]: 94.4%
inhibition of growth at 0.1 µM [7]: 54.2%
Activity [8]: inactive
Ratio IC50 [11]: 2
IC50 [12]: 2.08 µM

Clc1ccc(-c2n[nH]cc2-c2nc3c4cccnc4c4ncccc4c3[nH]2)cc1
growth inhibition (GI) [1]: Active

Oc1cn(-c2ccc(Cl)cc2)nc1-c1n[nH]c(=S)n1-c1ccc(F)cc1
GI50 [13]: 13.2 µM

CN(C)CCCn1cc(-c2nc3c4cccnc4c4ncccc4c3[nH]2)c(-c2ccc(F)cc2)n1
growth inhibition (GI) [1]: Active

O=[N+]([O-])c1ccc(-n2cc(-c3nc4c5cccnc5c5ncccc5c4[nH]3)c(-c3ccc(F)cc3)n2)c([N+](=O)[O-])c1
growth inhibition (GI) [1]: Active

Source: ChEMBL document CHEMBL4033622, “Synthesis and the interaction of 2-(1H-pyrazol-4-yl)-1H-imidazo[4,5-f][1,10]phenanthrolines with telomeric DNA as lung cancer inhibitors” (Eur J Med Chem, 2017)
